Source: PubChem BioAssay
Results filed as inconclusive are left out. Activity calls are given as the source filed them.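 Rule for the calls, unless noted: active = viability increase at or above a cutoff of the median across tested compounds plus 3 SD (cut at about 8.5% in these data, passing the limit was not always enough); inconclusive = some gains above the cutoff, reason not given; inactive = the rest.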

Legend:
[1] = OD615 S. cerevisiae growth inhibition, permissive medium, pilot counter-assay, permissive growth control for S. cerevisiae lifespan shortening project (AID 705;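 active = growth inhibition above 25% in both replicates, a cutoff set 3 SD above the mean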); conditions: OD615, 24 h, at 10 µM, stronger effect = higher value
In short: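 System: Engineered DeaD yeast | Buffer or medium: SC raffinose/galactose permissive medium | Doses: 10 µM single dose, 0.25% DMSO | Times: 24 h exposure, 30 °C | Measured by: OD615 turbidity read | Read-out: Yeast growth inhibition indicated by reduced 24 h OD615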

[2] = Restrictive medium S. cerevisiae growth inhibition, OD615, pilot screen of yeast lifespan reduction project, restrictive growth control (AID 706;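 active = growth inhibition above a set limit, 3 SD over mean compound inhibition, in both replicates, cut at about 43% in these data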;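 note: modified DeaD lifespan yeast strain shifted to restrictive glucose medium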); conditions: OD615, 48 h, at 10 µM, stronger effect = higher value
In short: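 Assay system: engineered S. cerevisiae DeaD strain; Buffer or medium: CSMM-D glucose medium; Dosing: 10 µM compound, 0.25% DMSO; Times: cell pre-growth 4 h, compound exposure 48 h, 30 °C; Detection: absorbance (optical density) measured at 615 nm.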

[3] = viability gain of MRP-1-high H69AR cells under doxorubicin, pilot screen, MRP-1 activator project, CellTiter-Glo, duplicate (AID 807); conditions: H69AR viability with doxorubicin, CellTiter-Glo luminescence; at 10 µM; stronger effect = higher value;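 note: compound pretreatment 18-22 h then 72 h combined with doxorubicin; 0% = doxorubicin alone and 100% = vehicle without doxorubicin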
[4] = growth suppression of beta-catenin knockout HCT116, pilot screen, human colon tumor cells (AID 823;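 active = cell viability at or below a set limit in both duplicate runs, the limit being the all-compound median minus 4 SD, cut at about 23% in these data, passing the limit was not always enough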;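 note: 0% = wells killed by 20 µM Hyamine and 100% = untreated DMSO cell wells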); conditions: CellTiter-Glo, 60 h, at 10 µM, stronger effect = lower value
[5] = growth suppression of PTEN-deleted HCT116, pilot screen, cell-based, HCT116 clonal line, CellTiter-Glo (AID 824;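 active = viability at or below 27.92% in each of two runs, the all-compound median minus 4 SD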;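 note: 0% = 20 µM Hyamine control and 100% = vehicle cell control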); conditions: 60 h, at 10 µM, stronger effect = lower value
[6] = inhibitors of the yeast RAM network, pilot screen, dse1pr::URA3 reporter, 5-FOA selection (AID 869;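 active = inhibition over a set limit, the all-compound mean plus 3 SD, in both replicate runs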;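 note: 0% = DMSO wells with no growth and 100% = 10 µM 1-NA-PP1 with full growth; RAM network block rescues cells from 5-FOA so hits raise OD615 growth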); conditions: S. cerevisiae dse1pr::URA3 5-FOA growth, OD615, 2 d; at 10 µM; stronger effect = higher value; strain carries analog-sensitive mutant Cbk1 kinase
[7] = RAM signaling pathway blockade in yeast – S. cerevisiae, Pdr1DBD-CYC8 efflux-inhibited sensitized strain, primary screen (AID 1298;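 active = RAM network inhibition above 8.4% in each of two replicates, 3 SD over the compound average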;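 note: 0% = DMSO untreated cells without growth and 100% = 10 µM 1-NA-PP1 full growth; higher means more yeast growth rescued from 5-FOA killing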); conditions: S. cerevisiae cbk1-as DSE1-URA3 strain, 5-FOA growth OD615, 2 d; at 50 µM; stronger effect = higher value

CCN1C(=O)NC2C1N(S(C)(=O)=O)CCN2S(C)(=O)=O (centres undefined)
inactive: growth inhibition [1] -1.72% | growth inhibition [2] 2.34% | viability increase [3] -0.57% | viability [4] 108% | viability [5] 92.1% | inhibition [6] 1.29% | RAM network inhibition [7] 4.02%

CC1CCCC(C)N1CCCNC(=O)Cn1cc2c(n1)CCCC2 (centres undefined)
inactive: growth inhibition [1] 9.32% | growth inhibition [2] 6.46% | viability increase [3] -1.41% | viability [4] 95.7% | viability [5] 92.5% | inhibition [6] -0.06% | RAM network inhibition [7] 6.61%

COCC(=O)Nc1cc(C)c2c(=O)oc3ccccc3c2n1
inactive: growth inhibition [1] 1.37% | growth inhibition [2] 5.79% | viability increase [3] -1.64% | viability [4] 96% | viability [5] 94% | inhibition [6] -0.92% | RAM network inhibition [7] 2.67%

O=C(CCCc1ccccc1)NCCN1CCOCC1
inactive: growth inhibition [1] -12.1% | growth inhibition [2] -5.57% | viability increase [3] 1.56% | viability [4] 104% | viability [5] 97.9% | inhibition [6] 0.795% | RAM network inhibition [7] 2.4%

COCn1c(-c2cccc(Br)c2)nc2ccccc21
inactive: growth inhibition [1] -10.2% | growth inhibition [2] 3.42% | viability increase [3] -4.2% | viability [4] 85.2% | viability [5] 86.8% | inhibition [6] 1.17% | RAM network inhibition [7] 3.8%

COc1cccc(C2(O)CCN(C(=O)c3cccs3)CC2)c1
inactive: growth inhibition [1] -9.43% | growth inhibition [2] 6.06% | viability increase [3] 0.71% | viability [4] 91.5% | viability [5] 97% | inhibition [6] 1.58% | RAM network inhibition [7] 5.17%

COc1ccc(N(CC(=O)N2CCCCC2)S(=O)(=O)c2c(C)nn(C)c2C)cc1
inactive: growth inhibition [1] -5.81% | growth inhibition [2] 5.36% | viability increase [3] -2.35% | viability [4] 105% | viability [5] 96.7% | inhibition [6] 1.69% | RAM network inhibition [7] 2.99%

CCOCCCNC(=O)c1cc2c(-c3ccc(Cl)cc3)nn(C)c2s1
inactive: growth inhibition [1] 7.49% | growth inhibition [2] 11% | viability increase [3] -6.53% | viability [4] 62.2% | viability [5] 56.8% | inhibition [6] 2.62% | RAM network inhibition [7] 1.34%

CCC1CCCCN1C(=O)CSc1nc2c(cnn2-c2ccc(C)cc2)c(=O)[nH]1 (centres undefined)
inactive: growth inhibition [1] -3.04% | growth inhibition [2] -5.33% | viability increase [3] -3.73% | viability [4] 97.2% | viability [5] 87.1% | inhibition [6] 1.71% | RAM network inhibition [7] 6.97%

CSc1ccc(C2C(C#N)=C(N)N(c3ccccc3)C3=C2C(=O)CCC3)cc1 (centres undefined)
inactive: growth inhibition [1] -11.5% | growth inhibition [2] -19.7% | viability increase [3] -7.43% | viability [4] 69.5% | viability [5] 74.6% | inhibition [6] 1.18% | RAM network inhibition [7] 2.23%

COc1cccc(-c2cc(N)nn2C(=O)Nc2ccc(Cl)cc2)c1
inactive: growth inhibition [1] -15.4% | growth inhibition [2] -29.3% | viability increase [3] -2.28% | viability [4] 105% | viability [5] 90.7% | inhibition [6] -0.025% | RAM network inhibition [7] 0.22%

O=C(O)c1ccccc1C(=O)c1cccs1
inactive: growth inhibition [1] -14.9% | growth inhibition [2] -17.1% | viability increase [3] -0.3% | viability [4] 101% | viability [5] 92.5% | inhibition [6] 0.54% | RAM network inhibition [7] 1.05%

COc1ccc(-n2c(Cc3cccn3C)nnc2SCC(=O)N2CCC(C)CC2)cc1
inactive: growth inhibition [1] 4.99% | growth inhibition [2] 18.8% | viability increase [3] -0.89% | viability [4] 94% | viability [5] 94.5% | inhibition [6] 1.42% | RAM network inhibition [7] 2.73%

CCOC(=O)CSc1nccc(N(C)C)c1C#N
inactive: growth inhibition [1] -5.06% | growth inhibition [2] 7.88% | viability increase [3] 1.04% | viability [4] 99% | viability [5] 100% | inhibition [6] 0.83% | RAM network inhibition [7] 4.81%

CCOC(=O)CCSCC(=O)Nc1nnc(C)s1
inactive: growth inhibition [1] -1.14% | growth inhibition [2] -0.57% | viability increase [3] 0.86% | viability [4] 113% | viability [5] 100% | inhibition [6] 0.55% | RAM network inhibition [7] 3.07%

COc1ccc(N2CSC3=C(C#N)C(c4cc(OC)ccc4OC)CC(=O)N3C2)c(OC)c1 (centres undefined)
inactive: growth inhibition [1] -1.38% | growth inhibition [2] 21.7% | viability increase [3] -6.09% | viability [4] 80.5% | viability [5] 82.6% | inhibition [6] 0.54% | RAM network inhibition [7] 2.28%

Cc1nnc(NC(=O)CSC2CCCCC2)s1
inactive: growth inhibition [1] 3.88% | growth inhibition [2] 17.7% | viability increase [3] -0.77% | viability [4] 105% | viability [5] 97.9% | inhibition [6] 1.1% | RAM network inhibition [7] 2.15%

CCOC(=O)N1CCN(c2c(Nc3ccc4c(c3)OCCO4)c(=O)c2=O)CC1
inactive: growth inhibition [1] 4.17% | growth inhibition [2] 4.07% | viability increase [3] -1.02% | viability [4] 105% | viability [5] 105% | inhibition [6] 1.1% | RAM network inhibition [7] 2.05%

Cn1c(C(=O)N2CCCCCC2)cc2c(=O)n(C)c3ccccc3c21
inactive: growth inhibition [1] -8.92% | growth inhibition [2] -2.14% | viability increase [3] -3.27% | viability [4] 94.9% | viability [5] 92.3% | inhibition [6] 1.33% | RAM network inhibition [7] 4.52%

CC(=O)NCCc1cc2ccc(C)c(C)c2[nH]c1=O
inactive: growth inhibition [1] -14.9% | growth inhibition [2] -18.7% | viability increase [3] -1.53% | viability [4] 103% | viability [5] 97% | inhibition [6] 1.05% | RAM network inhibition [7] 0.37%

COc1ccc(OC)c(NC(=O)c2ccc(NC(C)=O)cc2)c1
inactive: growth inhibition [1] -22.5% | growth inhibition [2] -12.5% | viability increase [3] 0.76% | viability [4] 109% | viability [5] 101% | inhibition [6] 1.2% | RAM network inhibition [7] 5.24%

CCOC(=O)C1CCN(C(=O)C2CCN(S(=O)(=O)c3cccc4cccnc34)CC2)CC1
inactive: growth inhibition [1] 4.06% | growth inhibition [2] 3.42% | viability increase [3] -1.75% | viability [4] 102% | viability [5] 97.6% | inhibition [6] 0.585% | RAM network inhibition [7] 1.1%

CCOC(=O)Cn1c(=O)oc2cc(S(=O)(=O)N3CCc4ccccc43)ccc21
inactive: growth inhibition [1] -6.21% | growth inhibition [2] 1.04% | viability increase [3] -1.01% | viability [4] 91.8% | viability [5] 93.8% | inhibition [6] -0.605% | RAM network inhibition [7] 2.93%

O=C(CN1CCN(C2CCCCC2)CC1)c1ccc2cc[nH]c2c1
inactive: growth inhibition [1] 5.4% | growth inhibition [2] 2.7% | viability increase [3] -3.56% | viability [4] 94% | viability [5] 85.7% | inhibition [6] 1.9% | RAM network inhibition [7] -1.26%

Cc1cc2cc(CNS(=O)(=O)c3ccccc3)ccc2n1C
inactive: growth inhibition [1] -4.47% | growth inhibition [2] 3.34% | viability increase [3] -1.48% | viability [4] 85.2% | viability [5] 86.2% | inhibition [6] 0.71% | RAM network inhibition [7] 2.49%

CN(Cc1ccccc1)c1nc2c(c(=O)n(C)c(=O)n2C)n1CCSc1ncccn1
inactive: growth inhibition [1] -11.7% | growth inhibition [2] -3.17% | viability increase [3] -2.71% | viability [4] 93.8% | viability [5] 87.1% | inhibition [6] 1.42% | RAM network inhibition [7] 3.63%

CCn1c(C)nc2cc(S(=O)(=O)N3CCCC3)ccc21
inactive: growth inhibition [1] -1.56% | growth inhibition [2] 11.8% | viability increase [3] -1.11% | viability [4] 94.3% | viability [5] 88.6% | inhibition [6] 0.805% | RAM network inhibition [7] 2.71%

CNC(=O)c1sc2nc(-c3ccc(OC)cc3)cn2c1C
inactive: growth inhibition [1] 3.27% | growth inhibition [2] 2.45% | viability increase [3] 1.57% | viability [4] 104% | viability [5] 106% | inhibition [6] 2% | RAM network inhibition [7] 0.64%

COc1ccc(-n2nc3cc(C)c(NC(=O)CC(C)C)cc3n2)cc1
inactive: growth inhibition [1] -7.39% | growth inhibition [2] -3.86% | viability increase [3] -0.97% | viability [4] 94% | viability [5] 92.2% | inhibition [6] 0.405% | RAM network inhibition [7] 3.76%

Cc1ccc2c(c1)NCC(C(=O)NC1CCC(C)CC1)O2 (centres undefined)
inactive: growth inhibition [1] -10.3% | growth inhibition [2] -4.18% | viability increase [3] 1.52% | viability [4] 98.4% | viability [5] 91.4% | inhibition [6] 1% | RAM network inhibition [7] 5.26%

C=CCn1c(=N)n(CC(O)COc2ccc(OC)cc2)c2ccccc21 (centres undefined)
inactive: growth inhibition [1] -10.9% | growth inhibition [2] 1.67% | viability increase [3] -4.96% | viability [4] 64.8% | viability [5] 69% | inhibition [6] -0.445% | RAM network inhibition [7] -0.51%

CC1Cc2nc(SCC(=O)NCCc3ccccc3)n(C)c(=O)c2S1 (centres undefined)
inactive: growth inhibition [1] -11.5% | growth inhibition [2] -1.29% | viability increase [3] -2.25% | viability [4] 100% | viability [5] 104% | inhibition [6] 1.77% | RAM network inhibition [7] 2.27%

CC(C)NC(=O)C1(O)c2ccccc2NC(=O)N1c1ccc(Cl)c(Cl)c1 (centres undefined)
inactive: growth inhibition [1] -5.92% | growth inhibition [2] -12.9% | viability increase [3] -2.69% | viability [4] 89.6% | viability [5] 93.9% | inhibition [6] 0.375% | RAM network inhibition [7] 2.53%

O=C(Nc1nc(-c2ccccn2)cs1)c1ccc(Cl)s1
inactive: viability increase [3] -8.93% | inhibition [6] -1.18% | RAM network inhibition [7] -2.58%
active: growth inhibition [1] 94.1% | growth inhibition [2] 96.8% | viability [4] 10.6% | viability [5] 22.1%

COc1cccc(OC)c1C(=O)Nc1nnc(C(C)C)s1
inactive: growth inhibition [1] -6.36% | growth inhibition [2] 6.23% | viability increase [3] -1.98% | viability [4] 89.9% | viability [5] 85.1% | inhibition [6] 2.25% | RAM network inhibition [7] 0.97%

Cc1c(C#N)c2ccccc2n1CC(=O)NCCc1c[nH]c2ccccc12
inactive: growth inhibition [1] -12.2% | growth inhibition [2] 5.17% | viability increase [3] -6.08% | viability [4] 52.7% | viability [5] 64.3% | inhibition [6] 3.73% | RAM network inhibition [7] 8.41%

COc1cc(OC)c(C2Oc3nc(SC)nnc3-c3ccccc3N2C(C)=O)cc1OC (centres undefined)
inactive: growth inhibition [1] 4.06% | growth inhibition [2] -0.66% | viability increase [3] -4.95% | viability [4] 108% | viability [5] 108% | inhibition [6] 3.23% | RAM network inhibition [7] 1.75%
